Numbering of substitutions follows the chain as printed.
How the values were obtained:
Assay in all cases: Whole-cell voltage clamp, Zn^2+ modulation of GAQ gating
Format in all cases: cell-based
[1] = target: T1, human Hv1 E153A (E^2.53A) (Homo sapiens, UniProt Q96D96, E153A)
T1 sequence (Q96D96 1-273 E153A): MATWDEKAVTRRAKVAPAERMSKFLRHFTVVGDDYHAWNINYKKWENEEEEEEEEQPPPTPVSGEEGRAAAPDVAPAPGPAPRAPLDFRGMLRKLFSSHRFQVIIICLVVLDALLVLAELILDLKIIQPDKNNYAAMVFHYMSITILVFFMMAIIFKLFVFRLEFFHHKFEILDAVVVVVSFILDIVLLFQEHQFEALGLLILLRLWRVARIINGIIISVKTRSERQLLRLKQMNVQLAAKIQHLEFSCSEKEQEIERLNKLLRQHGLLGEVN
Outline: (§1)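 Whole-cell patch clamp at ~21°C. Pipette and bath (mM): ~80 TMA-MeSO3, 100 Bis-Tris, 8 HCl, pH 6.5, 310–320 mOsm. ZnCl2 was diluted into bath solution and applied by gravity superfusion, at least 2 min per change. Test step voltage was set per construct from its V0.5. G_STEP = end-of-step current/(V−V_REV). Effect = 1 − G_Zn/G_control, fitted to the Hill equation. IC50 and nH are means ± SEM from separate cells. ΔpIC50 was tested by unpaired t test, P<0.05.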

[2] = target: T2, human Hv1 E119H-H193A (Homo sapiens, UniProt Q96D96, E119H/H193A)
T2 sequence (Q96D96 1-273 E119H/H193A): T1 sequence (Q96D96 1-273 E153A) with E119H, A153E, H193A
Outline: as §1

[3] = target: T3, human Hv1 E196H (E^4.38H) (Homo sapiens, UniProt Q96D96, E196H)
T3 sequence (Q96D96 1-273 E196H): T1 sequence (Q96D96 1-273 E153A) with A153E, E196H
Outline: as §1

[4] = target: T4, human Hv1 H193A (H^3.71A) (Homo sapiens, UniProt Q96D96, H193A)
T4 sequence (Q96D96 1-273 H193A): T1 sequence (Q96D96 1-273 E153A) with A153E, H193A
Outline: as §1

[5] = target: T5, human Hv1 H140A (H^2.40A) (Homo sapiens, UniProt Q96D96, H140A)
T5 sequence (Q96D96 1-273 H140A): T1 sequence (Q96D96 1-273 E153A) with H140A, A153E
Outline: as §1

[6] = VSTEP 100 mV, calculated as log (IC50)
[7] = read-out: IC50, fit of the mean data to a Hill function, Fig. 2C

- Mean ΔpIC50 = (pIC50_1 - pIC50_2) ([1]; E153A vs WT): −1.29
- Hill value ([1]; VSTEP 40 mV): 0.87
- pIC50 ([1]; VSTEP 40 mV, calculated as log (IC50)): −3.77
- IC50 ([1]; read-out: Mean IC50 @ VSTEP, VSTEP 40 mV, pH 6.5, mean of fits in separate cells): 241 µM
- Mean ΔpIC50 = (pIC50_1 - pIC50_2) ([2]; E119H-H193A vs H193A): 1.38
- nH, fit of the mean data to a Hill function ([2]; Fig. 4A): 0.7
- Hill value ([2]; VSTEP 100 mV): 0.86
- pIC50 [2, 6]: 5.45
- IC50 ([2]; read-out: IC50, fit of the mean data to a Hill function, Fig. 4A): 4.2 µM
- Mean ΔpIC50 = (pIC50_1 - pIC50_2) ([3]; E196H vs WT): −0.43
- Hill value ([3]; VSTEP 100 mV): 0.63
- pIC50 [3, 6]: −4.63
- nH, fit of the mean data to a Hill function ([4]; Fig. 2C): 1.0
- Mean ΔpIC50 = (pIC50_1 - pIC50_2) ([4]; H193A vs WT): −1.37
- Hill value ([4]; VSTEP 100 mV): 1.04
- pIC50 [4, 6]: −4.06
- IC50 [4, 7]: 82.2 µM
- nH, fit of the mean data to a Hill function ([5]; Fig. 2C): 0.7
- Mean ΔpIC50 = (pIC50_1 - pIC50_2) ([5]; H140A vs WT): −1.02
- Hill value ([5]; VSTEP 100 mV): 0.67
- pIC50 [5, 6]: −4.41
- IC50 [5, 7]: 39 µM
Structure (SMILES): [Cl-].[Cl-].[Zn+2] [Zn^2+, ZnCl2]
